IMP-1 inhibitor – IMP-1 metallo-beta-lactamase inhibitors, primary screen, biochemical, epi-absorbance readout, Pseudomonas aeruginosa enzyme | purified IMP-1, nitrocefin hydrolysis, epi-absorbance fluorescence | inhibition, % at 5.6 µM | hit rate 0.45% among 290,000 | AID 1556, 2009;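 active means inhibition above the mean plus 3 SD of all compounds in the same screening run, cut at about 4.5% in these data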;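 further: 0% = IMP-1 with DMSO and 100% = DMSO wells lacking enzyme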
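System: purified IMP-1 / Input: IMP-1 dispensed at 0.2 nM / Medium: 50 mM HEPES pH 7.1, 50 µM ZnSO4, 0.05% Brij 35 / Timing: 15 min enzyme–compound preincubation, then 25 min nitrocefin reaction, 25 °C / Technique: plate fluorescence quenching by hydrolysis product, ex 480/em 530 nm / Repeats: singlicate testing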
VIM-2 inhibitor – VIM-2 metallo-beta-lactamase inhibitors, primary screen, biochemical, epi-absorbance readout, Pseudomonas aeruginosa enzyme; purified VIM-2, nitrocefin hydrolysis, epi-absorbance fluorescence; inhibition, % at 5.6 µM; hit rate 0.89% among 290,000; AID 1527, 2009;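 active means inhibition above the mean of all tested compounds plus 3 SD, cutoff set per screening run, cut at about 7.5% in these data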;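 further: red hydrolysis product quenches plate fluorescence so inhibitors raise well fluorescence; 0% = enzyme with DMSO and 100% = DMSO without enzyme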
PLCb3 inh – human PLC-beta3 inhibitors, primary screen, biochemical, fluorescence; 1-phosphatidylinositol 4,5-bisphosphate phosphodiesterase beta-3 (Homo sapiens), Q01970; Purified PLC-beta3, fluorogenic substrate; inhibition, % at 12.2 µM; hit rate 0.18% among 370,000; in the data active means inhibition above about 11%;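 further: 0% = median of compound wells on plate and 100% = full blocker control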
PvdQ acylase – P. aeruginosa PvdQ acylase inhibitors, primary screen, biochemical, fluorescence, plate reader and imaging, single point | purified PvdQ acylase | inhibition, % at 10 µM | PvdQ acylase [Pseudomonas aeruginosa LESB58] | AID 488965, 2010 | hit rate 0.063% among 340,000; in the data active means inhibition above about 30%, passing the limit was not always enough;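 further: 0% = vehicle neutral wells and 100% = reference inhibitor wells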
PLC-gamma1 inh – PLC-gamma1 enzyme inhibitors, primary screen, biochemical, fluorescence, purified enzyme; fluorogenic substrate; hit rate 0.84% among 370,000; 1-phosphatidylinositol 4,5-bisphosphate phosphodiesterase gamma-1 (Homo sapiens), P19174; inhibition, % at 12.2 µM; in the data active means inhibition above about 9.5%
Target sequence (P19174 whole entry, looked up): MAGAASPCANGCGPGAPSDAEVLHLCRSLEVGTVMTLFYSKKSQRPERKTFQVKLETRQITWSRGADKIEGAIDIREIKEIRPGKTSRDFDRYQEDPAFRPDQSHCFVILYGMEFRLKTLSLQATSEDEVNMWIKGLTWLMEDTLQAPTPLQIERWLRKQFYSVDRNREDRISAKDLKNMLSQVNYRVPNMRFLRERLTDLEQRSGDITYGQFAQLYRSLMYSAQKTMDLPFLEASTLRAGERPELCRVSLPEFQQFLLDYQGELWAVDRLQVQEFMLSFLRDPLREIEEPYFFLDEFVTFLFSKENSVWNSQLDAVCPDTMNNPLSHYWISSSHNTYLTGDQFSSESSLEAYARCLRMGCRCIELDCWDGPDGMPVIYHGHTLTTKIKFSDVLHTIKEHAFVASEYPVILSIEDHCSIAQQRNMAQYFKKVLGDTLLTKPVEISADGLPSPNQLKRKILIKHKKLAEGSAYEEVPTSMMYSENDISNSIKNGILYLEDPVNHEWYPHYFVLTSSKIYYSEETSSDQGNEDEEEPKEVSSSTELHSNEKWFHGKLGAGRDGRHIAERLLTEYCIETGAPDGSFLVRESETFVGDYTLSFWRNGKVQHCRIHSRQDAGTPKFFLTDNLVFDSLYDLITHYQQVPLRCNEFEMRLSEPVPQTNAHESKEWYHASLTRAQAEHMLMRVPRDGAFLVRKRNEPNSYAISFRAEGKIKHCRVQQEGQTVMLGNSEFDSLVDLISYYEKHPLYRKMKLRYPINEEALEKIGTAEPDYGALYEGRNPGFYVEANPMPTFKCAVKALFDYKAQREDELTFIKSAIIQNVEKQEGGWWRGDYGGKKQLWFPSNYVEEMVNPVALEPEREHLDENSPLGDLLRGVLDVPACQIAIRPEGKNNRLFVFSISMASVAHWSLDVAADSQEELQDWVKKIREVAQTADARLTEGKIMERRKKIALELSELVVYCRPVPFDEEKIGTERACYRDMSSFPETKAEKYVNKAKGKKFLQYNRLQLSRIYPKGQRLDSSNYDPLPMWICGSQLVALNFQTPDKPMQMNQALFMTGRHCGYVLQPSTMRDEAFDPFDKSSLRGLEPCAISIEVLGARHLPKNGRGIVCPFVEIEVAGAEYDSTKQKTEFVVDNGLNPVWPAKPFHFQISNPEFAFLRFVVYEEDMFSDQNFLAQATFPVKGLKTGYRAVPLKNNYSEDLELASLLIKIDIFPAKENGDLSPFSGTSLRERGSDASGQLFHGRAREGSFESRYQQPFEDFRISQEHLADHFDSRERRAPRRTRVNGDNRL
* marks the source's active call; other numbers are inactive results. A selection: hits, their analogues and other compounds. The true share with any hit is near 2%.

Screening O=C1CSC(=S)N1c1cccc(O)c1 returned IMP-1 inhibitor 2, VIM-2 inhibitor 3, PLCb3 inh -16, PvdQ acylase -12 and PLC-gamma1 inh -6.
Screening COCc1[nH][nH]c(=O)c1C=Nc1ccc(Cl)cc1 returned IMP-1 inhibitor -1, VIM-2 inhibitor -2, PLCb3 inh 5, PvdQ acylase 3 and PLC-gamma1 inh -1.
For COC(=O)[C@]12C=CCN1[C@@H](c1ccc(OC)c(OC)c1)c1c(c3ccccc3n1S(=O)(=O)c1ccc(C)cc1)C2 the results were PLCb3 inh -30 and PLC-gamma1 inh -23.
`NC(=O)c1ccc(NC(=O)CCC(=O)c2cccs2)cc1` gave IMP-1 inhibitor 5.0*, VIM-2 inhibitor -4, PLCb3 inh -7, PvdQ acylase -10 and PLC-gamma1 inh -1.
For N#CC(c1cccc(Cl)c1)c1ncc(C(F)(F)F)cc1Cl (centres undefined) the results were IMP-1 inhibitor -1, VIM-2 inhibitor -1, PLCb3 inh 1, PvdQ acylase 52* and PLC-gamma1 inh 4.
O=C(Cn1nnc(-c2ccc(N3CCOCC3)cc2)n1)c1ccc(F)cc1 was read as PLCb3 inh -2 and PLC-gamma1 inh -3.
For O=C(Nc1cccc2cccnc12)c1ccccc1Cl the results were PLCb3 inh -3 and PLC-gamma1 inh -2.
CC(=O)Oc1ccc(Cn2cnc3cc4ccccc4cc32)cc1 was read as IMP-1 inhibitor 5.5*, VIM-2 inhibitor 0, PLCb3 inh -7, PvdQ acylase 3 and PLC-gamma1 inh -9.
For Cn1cc(Cl)c(-c2n[nH]c(=S)n2-c2ccc(F)cc2)n1 the results were IMP-1 inhibitor -1, VIM-2 inhibitor 11*, PLCb3 inh 3, PvdQ acylase -8 and PLC-gamma1 inh 4.
Screening CCC[C@H](/C=C/C(=O)OC(C)(C)C)Sc1ccc(N)cc1 returned PLCb3 inh -1 and PLC-gamma1 inh -1.
COC(=O)C1=C(C)N(Cc2ccccc2C(F)(F)F)C(=NCc2ccccc2)NC1c1ccc(Cl)cc1 (centres undefined) was read as PLCb3 inh -3 and PLC-gamma1 inh 6.
`COc1ccc(Cn2cc(CN3[C@@H](CC(C)C)COc4cccc(F)c4S3(=O)=O)nn2)cc1` gave PLCb3 inh -1 and PLC-gamma1 inh -2.
For CCNC(=O)NC(=O)COC(=O)c1ccccc1SCC(=O)NC(=O)NCC the results were IMP-1 inhibitor 4, VIM-2 inhibitor 11*, PLCb3 inh -243, PvdQ acylase -30 and PLC-gamma1 inh -209.
`CCOC(=O)c1c(C)[nH]c(C)c1C(=O)COC(=O)CNC(=O)c1ccc(OCC)cc1` gave IMP-1 inhibitor 4.7*, VIM-2 inhibitor -2, PLCb3 inh 1, PvdQ acylase 2 and PLC-gamma1 inh -2.
`COC(=O)[C@]12C[C@H](CC(=O)NCCCCc3ccccc3)C(=O)N(Cc3ccc4c(c3)OCO4)C1=C[C@H](C(C)C)O[C@@H]2C1CC1` gave PLCb3 inh 0 and PLC-gamma1 inh 3.
For O=C(CSc1nc2ccccc2[nH]1)NN=Cc1ccccc1C(=O)O the results were PLCb3 inh -83 and PLC-gamma1 inh -59.
For Cc1cccc(NC(=O)C2CCCN2C(=O)Oc2ccccc2)c1 (centres undefined) the results were IMP-1 inhibitor -3, VIM-2 inhibitor -1, PLCb3 inh -3, PvdQ acylase 7 and PLC-gamma1 inh 9.
Cc1c[nH]c2cccc(-c3ccc4c(c3)OCO4)c12 was read as PLCb3 inh -8 and PLC-gamma1 inh -7.
For Cc1cccc(-c2nc(NCCCN(C)C)c3ccccc3n2)c1 the results were IMP-1 inhibitor -3, VIM-2 inhibitor 7.8*, PLCb3 inh -10, PvdQ acylase -11 and PLC-gamma1 inh -3.
`O=C(NC(Cc1ccccc1)C(=O)N1CCCCCC1)c1ccccc1` (centres undefined) gave IMP-1 inhibitor -1, VIM-2 inhibitor -2, PLCb3 inh -5, PvdQ acylase -9 and PLC-gamma1 inh 5.
Screening Cc1ccc(-n2c(Cc3cccs3)nnc2SCc2ccc(C#N)cc2)cc1 returned PLCb3 inh 4 and PLC-gamma1 inh -1.
`CC1(C)Oc2ccc3ccc(=O)oc3c2-c2cn[nH]c21` gave IMP-1 inhibitor -4, VIM-2 inhibitor 8.0*, PLCb3 inh -158, PvdQ acylase -4 and PLC-gamma1 inh -126.
For Cc1ccc(S(=O)(=O)NC(CCCNC(=O)OCc2ccccc2)C(=O)O)cc1 (centres undefined) the results were PLCb3 inh -5 and PLC-gamma1 inh 4.
For CC(C)N1CCCCC(NC(=O)c2ccc(F)cc2)C1=O (centres undefined) the results were PLCb3 inh 3 and PLC-gamma1 inh 1.
For Cc1cc(C)c2c(c1)C1C=CCC1C(c1ccc(S(=O)(=O)N3CCOCC3)cc1)N2 (centres undefined) the results were IMP-1 inhibitor 5.8*, VIM-2 inhibitor -1, PLCb3 inh 2, PvdQ acylase -5 and PLC-gamma1 inh -1.
For Cc1cc(C)nc(-n2nc(C)cc2NC(=O)CN2CCC(C)CC2)n1 the results were IMP-1 inhibitor -1, VIM-2 inhibitor 9.0*, PLCb3 inh -3, PvdQ acylase 4 and PLC-gamma1 inh -2.
Screening NS(=O)(=O)c1ccc(NC(=S)NC(=O)c2ccc(-c3ccccc3)cc2)cc1 returned IMP-1 inhibitor 5.5*, VIM-2 inhibitor 0, PLCb3 inh 0, PvdQ acylase -7 and PLC-gamma1 inh 0.
For Cc1onc(-c2ccccc2)c1C(=O)Nc1ccccc1N1CCOCC1 the results were IMP-1 inhibitor -1, VIM-2 inhibitor -1, PLCb3 inh 2, PvdQ acylase -18 and PLC-gamma1 inh 13*.
For c1ccc(-c2nc(N3CCCCCC3)c3ccccc3n2)nc1 the results were IMP-1 inhibitor 5.8*, VIM-2 inhibitor 3, PLCb3 inh -14, PvdQ acylase -3 and PLC-gamma1 inh -11.
For CN(C)c1ccc(/C=C/c2ccncc2)cc1 the results were IMP-1 inhibitor 6.3*, VIM-2 inhibitor 7, PLCb3 inh -457, PvdQ acylase -16 and PLC-gamma1 inh -380.
Screening O=C(N/N=C/c1ccncc1)c1sc2ccccc2c1Cl returned IMP-1 inhibitor -2, VIM-2 inhibitor 8.9*, PLCb3 inh -13, PvdQ acylase -9 and PLC-gamma1 inh -3.
Screening CN(C)S(=O)(=O)c1ccc2nc(COCc3nc4ccc(S(=O)(=O)N(C)C)cc4[nH]3)[nH]c2c1 returned PLCb3 inh -1 and PLC-gamma1 inh 0.

Source: PubChem (several laboratories)
